# Results pooled from the literature.
# Protocols differ between the studies behind these lines.
# Effect on: metabolic stability
SMILES,host,matrix,concentration,pH,measurement,result
C[C@H]1CN(CC2CCN(c3ccc(C4CCC(=O)NC4=O)cc3F)CC2)CC[C@H]1NS(=O)(=O)c1ccc(Nc2ncc(C(F)(F)F)c(N3CCC[C@](C)(O)C3)n2)c(F)c1 (some centres unmarked),rat,liver microsomes,1 µM,,scaled CLint,45 mL/min/kg
N#Cc1ccc(-c2csc(CNC(=O)[C@H]3CCCN(C(=O)COCCF)C3)n2)cc1,male Sprague-Dawley rat,liver microsomes,0.5 µM,,microsomal CLint,40 µL/min/mg
Cc1[nH]c(C)c(S(=O)(=O)Nc2ccc(C(F)(F)F)c(Cl)c2)c1C(=O)N1CCC(F)(F)C1,rat,liver microsomes,,,microsomal CLint,87 µL/min/mg
Cc1cc(S(=O)(=O)N[C@]2(C)C[C@@H](N3CCN(CC4CCN(c5ccc6c(c5F)n(C)c(=O)n6C5CCC(=O)NC5=O)CC4)CC3)C2)ccc1Nc1ncc(C(F)(F)F)c(N2CCC[C@](C)(O)C2)n1 (some centres unmarked),rat,liver microsomes,1 µM,,scaled CLint,< 21 mL/min/kg
Cc1ccc(C(C)(C)c2ccc(NC(=O)CN(C)c3ccccc3N3CCCC3=O)cc2)cc1,rat,hepatocytes,,,hepatocyte CLint,63 µL/min/10⁶ cells
CN1CCN(c2ccc(-c3ccc4nncc(Nc5ccc(OC(F)(F)F)cc5)c4c3)cc2)CC1,rat,hepatocytes,,,hepatocyte CLint,14 µL/min/10⁶ cells
Cc1cc(S(=O)(=O)NC2CC(N3CCN(CC4CCN(c5cccc6c5n(C)c(=O)n6C5CCC(=O)NC5=O)CC4)CC3)C2)ccc1Nc1ncc(C(F)(F)F)c(N2CCC[C@](C)(O)C2)n1 (some centres unmarked),rat,liver microsomes,1 µM,,scaled CLint,< 21 mL/min/kg
COc1cnc(Nc2cnnc3ccc(-c4ccc(N5CCN(C)CC5)cc4)cc23)nc1,rat,hepatocytes,,,hepatocyte CLint,> 300 µL/min/10⁶ cells
Cc1ccc(N(C)c2ccc(NC(=O)CN(C)c3ccccc3N3CCCC3=O)cn2)cc1,rat,hepatocytes,,,hepatocyte CLint,> 92 µL/min/10⁶ cells
O=C(NCc1nc(-c2ccc(C(F)(F)F)cc2)cs1)[C@H]1CCCN(C(=O)CO[C@H]2CCCNC2)C1,male Sprague-Dawley rat,liver microsomes,0.5 µM,,microsomal CLint,3.6 µL/min/mg
CN(CC(=O)Nc1ccc(N(C)c2ccc(Cl)c(F)c2)cc1)c1ccccc1N1CCCC1=O,rat,hepatocytes,,,hepatocyte CLint,79 µL/min/10⁶ cells
N#Cc1ccc(C[C@H](NC(=O)c2cc3ccc(F)cc3[nH]2)C(=O)N2CCc3ccccc32)cc1,rat,liver microsomes,10 µM,pH 7.4,microsomal CLint,6.6 µL/min/mg
Cc1ccc(N(c2ccc(NC(=O)CN(C)c3ccccc3N3CCCC3=O)cn2)C(C)C)cc1,rat,hepatocytes,,,hepatocyte CLint,86 µL/min/10⁶ cells
Cc1cc(S(=O)(=O)N[C@H]2CC[C@H](CN3CCN(c4ccc(NC5CCC(=O)NC5=O)cc4F)CC3)CC2)ccc1Nc1ncc(C(F)(F)F)c(N2CCC[C@](C)(O)C2)n1 (some centres unmarked),rat,liver microsomes,1 µM,,scaled CLint,< 21 mL/min/kg
Cc1ccc(Oc2ccc(NC(=O)CN(C)c3ccccc3N3CCCC3=O)cc2)cc1,rat,hepatocytes,,,hepatocyte CLint,> 92 µL/min/10⁶ cells
CNS(=O)(=O)c1ccc(Nc2ncc(C(F)(F)F)c(N3CCC[C@](C)(O)C3)n2)c(C)c1,rat,liver microsomes,1 µM,,scaled CLint,40 mL/min/kg
Cc1nnc(-c2ccc3ccn(CC(=O)Nc4ccccc4Cl)c3c2)o1,rat,hepatocytes,,,hepatocyte CLint,> 92 µL/min/10⁶ cells
Cc1ccc(N(C)c2ccc(NC(=O)CN(C)c3cc(F)ccc3N3CCCC3=O)cc2)cc1,rat,hepatocytes,,,hepatocyte CLint,91 µL/min/10⁶ cells
N#Cc1ccc(C[C@H](Nc2nnc(-c3cccc(F)c3)s2)C(=O)N2CCc3ccccc32)cc1,rat,liver microsomes,10 µM,pH 7.4,microsomal CLint,14.7 µL/min/mg
CCOCC(=O)N1CCC[C@H](C(=O)NCc2nc(-c3ccc(C#N)nc3)cs2)C1,male Sprague-Dawley rat,hepatocytes,0.5 µM,,scaled CLint,17 mL/min/kg
Cc1ccc(-c2nnc(N[C@@H](Cc3ccc(C#N)cc3)C(=O)N3CCc4ccccc43)o2)cc1,rat,liver microsomes,10 µM,pH 7.4,microsomal CLint,49.5 µL/min/mg
N#Cc1ccc(-c2csc(CNC(=O)[C@H]3CCCN(C(=O)COC4CC4)C3)n2)cc1,male Sprague-Dawley rat,liver microsomes,0.5 µM,,microsomal CLint,100 µL/min/mg
CCN(c1ccc(C)cc1)c1ccc(NC(=O)CN(C)c2ccccc2N2CCCC2=O)cn1,rat,hepatocytes,,,hepatocyte CLint,> 92 µL/min/10⁶ cells
N#Cc1ccc(C[C@H](Nc2nnc(-c3ccc(Br)cc3)s2)C(=O)N2CCc3ccccc32)cc1,rat,liver microsomes,10 µM,pH 7.4,microsomal CLint,46.2 µL/min/mg
CCONC(=O)N1CCC[C@H](C(=O)NCc2nc(-c3ccc(C#N)cc3)cs2)C1,male Sprague-Dawley rat,liver microsomes,0.5 µM,,microsomal CLint,33 µL/min/mg
Cc1ccc(N(c2ccc(NC(=O)CN(C)c3ccccc3N3CCCC3=O)cc2)C(C)C)cc1,rat,hepatocytes,,,hepatocyte CLint,> 92 µL/min/10⁶ cells
COCC(=O)N1CCC[C@H](C(=O)NCc2nc(-c3ccc(-c4ccccn4)cc3)cs2)C1,male Sprague-Dawley rat,liver microsomes,0.5 µM,,microsomal CLint,104 µL/min/mg
C[C@]1(O)CCCN(c2nc(Nc3ccc(S(=O)(=O)N[C@@H]4CCN(CC5CCN(c6ccc(C7CCC(=O)NC7=O)cc6F)CC5)C[C@H]4F)cc3F)ncc2C(F)(F)F)C1 (some centres unmarked),rat,liver microsomes,1 µM,,scaled CLint,< 21 mL/min/kg
NCCCOCC(=O)N1CCC[C@H](C(=O)NCc2nc(-c3ccc(C4CC4)cc3)cs2)C1,male Sprague-Dawley rat,liver microsomes,0.5 µM,,microsomal CLint,15 µL/min/mg
CNS(=O)(=O)c1ccc(Nc2ncc(C(F)(F)F)c([C@H]3CC[C@@](C)(O)CC3)n2)c(C)c1,rat,liver microsomes,1 µM,,scaled CLint,< 21 mL/min/kg
CCOCC(=O)N1CCC[C@H](C(=O)NCc2nc(-c3ccc(C)nc3)cs2)C1,male Sprague-Dawley rat,liver microsomes,0.5 µM,,microsomal CLint,19 µL/min/mg
Cc1cc(S(=O)(=O)N[C@H]2CC[C@H](N3CCN(CC4CCN(c5cccc6c5n(C)c(=O)n6C5CCC(=O)NC5=O)CC4)CC3)CC2)ccc1Nc1ncc(C(F)(F)F)c(N2CCC[C@](C)(O)C2)n1 (some centres unmarked),rat,liver microsomes,1 µM,,scaled CLint,< 21 mL/min/kg
